Measurements: ChEMBL document CHEMBL4513216, “Probing the Open Global Health Chemical Diversity Library for Multistage-Active Starting Points for Next-Generation Antimalarials” (ACS Infect Dis, 2020)

Assay: Toxicity liver stage against HepG2, at 10uM
Format: cell-based
Parameters: test concentration 10 uM, cell line HepG2-A16-CD81EGFP
Details: human, HepG2-A16-CD81EGFP cells; read-out: INHIBITION
In short: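 Uninfected HepG2-A16-CD81EGFP cells, 3 × 10^3 per well, 1536-well, plated on prespotted compound at 10 μM final, parasite-free screening media added to match infected plates; puromycin 10 μM positive, DMSO 0.5% negative; run in parallel with 48 h PbLuc assay at 37 °C, 5% CO2; viability by CellTiter-Glo luminescence, normalized to controls.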

Compound | cytotoxicity at 10 µM [%]
O=C(CCOCc1ccccc1)N1CCCC1c1noc(C2CC2)n1 (stereo unspecified) | -4.74
CCN(CC)C(=O)c1ccn(COc2ccc(F)cc2)n1 | 7.55
CCCS(=O)(=O)NC(C)c1cccc(-n2cccn2)c1 (stereo unspecified) | 3.65
Cc1nc(C2CCCCN2S(C)(=O)=O)no1 (stereo unspecified) | 9.23
COCCN1C[C@H]2CN(C(=O)c3ccno3)CCN2C1=O | 1.29
CC(=O)N1CCC(c2nn(C)c(=O)n2-c2ccccc2)CC1 | -2.05
CC(Cc1ccc2c(c1)OCO2)c1cn(CCc2c[nH]cn2)nn1 (stereo unspecified) | 8.66
CCc1ncc(C(=O)N2CC(N3CCCCC3)C2)cn1 | -4.68
CC(C)N1[C@H](Cn2cncn2)C[C@@H]2CNCC[C@@H]21 | 1.9
c1csc(-c2noc(CCCN3CCCC3Cn3cccn3)n2)c1 (stereo unspecified) | -7.47
CCO[C@H]1CO[C@@]2(CCCN(Cc3nc(C)cs3)C2)C1 | -9.75
CCCn1c(N2CCCC(C)C2)nc2c(C)nn(C)c2c1=O (stereo unspecified) | 13.4
c1ccc(C(CC2CN(Cc3ncc[nH]3)CCO2)c2ccccc2)cc1 (stereo unspecified) | -0.73
CCn1nc(C)c2c1cnn2CCNS(=O)(=O)c1ccccc1 | 6.28
CNC(=O)[C@H]1C[C@@H]2CN(c3cc(OC)ncn3)C[C@@H]2N1C(C)C | -8.84
CN(C)CC(=O)N1CCO[C@@H]2CC(COCc3ccncc3)C[C@H]21 (stereo partly specified) | -108
CN(C)C(=O)c1cc2ncc(C(=O)NC3CC3)cc2n1C | -0.931
O=C([C@H]1CCCO1)N1CCc2ncc(CN3CCOCC3)n2CC1 | -72.3
CN(C)CC(=O)N1CCN(CC(O)c2ccc(F)cc2)CC1 (stereo unspecified) | -9.11
CCCC(=O)N(C)C(c1cccc(F)c1)c1ccccn1 (stereo unspecified) | -2.51
O=C(Cc1n[nH]c(-c2cncc(Br)c2)n1)NCc1ccccn1 | -1.39
CCS(=O)(=O)NCCNc1c(C#N)cnc2c(F)cc(F)cc12 | 16.2
Cn1nccc1C(=O)N1CCC(c2nnsc2S(C)(=O)=O)CC1 | -4.22

Compound | cytotoxicity at 10 µM [%]
COCCN1CCC(CNC(=O)C2(c3ccc(Br)cc3)CCCC2)C1 (stereo unspecified) | -5.3
Cc1cc(C(=O)NC2CCN(c3nnc(C)c(C)c3C#N)CC2)no1 | -2.12
CC(C)=CCN(C)C1CCCN(Cc2noc(C)n2)C1 (stereo unspecified) | -19.6
Cn1c(CC(=O)O)c(Sc2ccccc2)c2ccccc21 | 4.35
Cc1c[nH]nc1C1CN(c2ncccn2)CCO1 (stereo unspecified) | 4.37
CCOC(=O)c1ccc(Nc2ccc(OC)c(N3CCCC3=O)c2)nc1 | 8.46
CCC(C)NS(=O)(=O)c1ccc(C(=O)N(C)C2(C#N)CCC2)cc1 (stereo unspecified) | 16.1
Cc1nc(CN2C(=O)COC3(CCN(Cc4ccco4)CC3)C2C)cs1 (stereo unspecified) | -13.5
Cc1ccnc(NCCNC(=O)Cc2c(C)[nH]c3c(C)ccc(C)c23)c1 | -1.89
O=C1OCCN1CCS(=O)(=O)c1cccc(Cl)c1 | -0.82
CC(C)c1cc(C(=O)N2CCN(c3ccncc3)CC2)n(C)n1 | -3.5
CC(O)(CNC(=O)c1cccnc1-n1cccn1)c1cccs1 (stereo unspecified) | 7.9
O=C(O)[C@]12CCCN(Cc3ccsc3)C[C@H]1CN(c1ncccn1)C2 | -144
Nc1nc(C(=O)NCC2CCC3(CCNCC3)CO2)cs1 (stereo unspecified) | 21
CC(C)CCn1cc(C(=O)NC2CCS(=O)(=O)C2)c2ccccc2c1=O (stereo unspecified) | -3.68
CC(C)[C@H]1CN(Cc2ccccn2)C[C@@H]1NC(=O)CCS(C)(=O)=O | -7.04
Cc1cnn(C2CN(c3nc(-c4ccncc4)nc4c3CCC4)C2)c1 | -46
COCCc1noc(CNCC2CCCN2c2cccnn2)n1 (stereo unspecified) | 4.33
COc1ccc(C[C@H]2CN(C3CCOCC3)CC[C@@H]2OCC2CC2)cc1 | 2.38
COc1ccc(C(N)=O)cc1NCc1ncc(C(C)(C)C)o1 | -8.2
O=C1NC2(CCN(Cc3ccccc3Cl)CC2)CC1c1ccccc1 (stereo unspecified) | -49.2
NC(=O)COc1ccc(CN2CCNC(C(=O)NC3CC3)C2)cc1Cl (stereo unspecified) | 0.887
Cc1cc(C(=O)N2CCC(CCn3cccn3)CC2)c(C)o1 | -5.27

Compound | cytotoxicity at 10 µM [%]
O=C1COc2ccc(Br)cc2CN1CC1CC1 | -3.46
CNc1ncc(C(=O)N2CCC(c3ccccc3C(=O)O)C2)cn1 (stereo unspecified) | -7.67
O=C(Nc1cc(C(F)(F)F)ccc1Cl)c1ccc(N2CCCC2)nn1 | -4.43
COc1ccnc(CNc2nc(C)nc(C)c2C)c1 | -1.7
CC(C)c1nnsc1CNC(=O)C1CCCN(C(=O)N(C)C)C1 (stereo unspecified) | -7.73
COCC(C)NC(=O)CCSc1ccc(F)cc1 (stereo unspecified) | 1.28
O=C(NCC(F)F)c1ccc(S(=O)(=O)NCCc2ccncc2)cc1 | -7.88
O=C(NCC1CCSCC1)N(CCCO)C1CCc2ccccc21 (stereo unspecified) | 5.77
CC(C)CCN(C(=O)Nc1cccc(C(=O)N(C)C)c1)C1CC1 | -14.2
CCOCc1ccccc1NC(=O)NCC(C)(O)c1cc(C)oc1C (stereo unspecified) | -1.48
Cc1nnc2n1CCN(C(=O)C(OC1CCCC1)c1ccccc1)C2 (stereo unspecified) | 5.87
CCCn1c(C)c(CC(=O)N(C)CCO)c2c1CC(C)(C)CC2=O | -3.64
O=S1(=O)CCCN(Cc2ccccc2OCC(F)(F)F)CC1 | 9.11
Cc1cc(N2CCCN3CCC[C@H]3C2)n2nc(C)c(C)c2n1 | 4.37
Clc1cccc(-n2cnnn2)c1N1CCCC1 | 9.35
CCC(CO)NC(=O)c1ccc2ccc(N(C)CC3CC3)n2c1 (stereo unspecified) | 4.82
O=C(O)C(c1ccc2c(c1)OCCO2)N1CCCC1 (stereo unspecified) | -5.38
Cc1nn(-c2ccccc2)cc1C(=O)N1CCCC(n2ccnc2C)C1 (stereo unspecified) | -3.11
CCn1nnnc1-c1cccc(NC(=O)CCn2cc(C)cn2)c1 | 1.66
Cc1ccc(NC(=O)N2CCC3(CCC(C(=O)N(C)C)O3)CC2)cc1 (stereo unspecified) | -99.2
Cc1nn(C)c2cn(C(C)C(=O)NCc3cccnc3)nc12 (stereo unspecified) | 5.55
O=C(NCc1cnc2n1CCN(Cc1ccsc1)CC2)C1CCC1 | -2.53
COCCNC(=O)CN1CCC(N2CCN(C)C2=O)CC1 | 0.621

Compound | cytotoxicity at 10 µM [%]
CCn1ccnc1CN1CCCN(C(=O)Cc2ccc(C)cc2)CC1 | -7.29
CC(C)CCN(C(=O)c1cc2c([nH]c1=O)CCCC2=O)C1CC1 | -2.98
Cc1cc(C[C@@H]2COC[C@@H]2NC(=O)Cn2c(=O)oc3ccccc32)on1 | -14
COCCO[C@@H]1CCN(c2cc(OC)ncn2)[C@H]1Cc1cnn(C)c1 | -142
O=C(c1ccccc1F)N1CCCn2c(CN3CCCCC3)nnc2C1 | -71.5
CC(C)NC(=O)C1c2c(ncn2C(C)C)CCN1Cc1ccccc1 (stereo unspecified) | 0.167
CCN(Cc1nc(COC)no1)Cc1cc2ccc(F)cc2[nH]c1=O | 2.03
Cc1nnc2ccc(N3CCN(Cc4nccn4C)CC3)nn12 | 13.3
CC(C)Oc1ccc(C(=O)NCc2ccc3c(c2)CCCN3C)cn1 | -6.63
CCOC(C)c1noc(CN2CCN(CC3CCCC3)CC2)n1 (stereo unspecified) | -13.2
Cc1cnn(CC2CN(Cc3cccc(OCC(N)=O)c3)CCO2)c1 (stereo unspecified) | -7.18
Cc1cc(CN2CCC3(CC2)CC(Nc2ncccn2)CO3)nn1C (stereo unspecified) | -1.84
O=C(O)c1nnn(-c2ccc(OC(F)(F)F)cc2)c1-c1ccncc1 | -5.85
Cn1nccc1C(=O)N1CCCN(CCCc2ccccc2)CC1 | -2.45
CCOc1cc(C)nc(N2CCN(C(=O)Cn3cc(C)cn3)CC2)n1 | -5.43
Cc1cccc(C(=O)NCc2ccc(CS(N)(=O)=O)cc2)n1 | -1.07
Cc1ccc(C2CN(Cc3cnc(-c4ccccn4)s3)CCO2)o1 (stereo unspecified) | 2.91
CC(=O)Nc1nc(C(=O)NC(C)c2ccc(F)cc2)cs1 (stereo unspecified) | -0.168
CS(=O)(=O)c1ccc(NC(=O)CSc2ccc3c(c2)CCC3)cn1 | 11.8
CN1CCc2c(C#N)c(NCCCO)n3cnnc3c2C1 | 8.71
Cc1nc(C2CN(C)CCO2)cc(N2CCC(CO)CC2)n1 (stereo unspecified) | -34
O=C(CN1CCCC1)N1CCCC(c2cc(=O)n3c(n2)CCCCC3)C1 (stereo unspecified) | -13.7
COc1cccc(C2(C(=O)NC3CCc4nccn4C3)CCCC2)c1 (stereo unspecified) | 2.74

Compound | cytotoxicity at 10 µM [%]
Cc1ccc(C(=O)N(CCC#N)Cc2ccccn2)cc1C | 0.665
COC(=O)c1ccc(S(=O)(=O)N(C)CC(N)=O)c(Cl)c1 | -1.65
COCC1CN(S(C)(=O)=O)Cc2ncn(CC3CC3)c21 (stereo unspecified) | 1.68
COCc1nc(N(C)C)ncc1C(=O)Nc1ccn(C)n1 | -0.782
CCOC1(C)C(=O)c2ccccc2N1Nc1ccccc1C(=O)CC (stereo unspecified) | 12.9
COCCN1CCC2(CC1)CC(NC(=O)CC1CC1)c1ccccc1O2 (stereo unspecified) | -1.83
CC(C)Oc1ncnc2c1CCN(Cc1ccco1)CC2 | 8.49
CC(=O)N1CCCN(C(=O)c2ccc(=O)n(C)c2)c2ccccc21 | -10.4
c1cn2c(n1)CN(CC1CC1)CC(CN1CCOCC1)C2 (stereo unspecified) | 1.49
Cc1cnn(CCNCc2ccc(OCc3ccncc3)cc2)c1 | -2.99
Cc1cccc(CNC2CCCc3c2cnn3Cc2ccccc2)c1 (stereo unspecified) | -16.6
CC(C)(C)c1n[nH]c(C2CN(CC3CCC3)CCO2)n1 (stereo unspecified) | 9.15
Fc1cccc(N2CCc3ncnc(C4CC4)c3CC2)c1 | 11.9
CCCOC1CCCN(c2nc(COC)nc3c2cnn3C)C1 (stereo unspecified) | -1.42
CCc1nc(C2CCCN2Cc2nnc(CC)o2)no1 (stereo unspecified) | -5.36
CO[C@@H]1CCN(Cc2cccs2)[C@H]1Cc1ccncc1 | -73.4
CN(C)C(=O)NC1COC2(CCN(Cc3ccc(Cl)c(F)c3)CC2)C1 (stereo unspecified) | -76.4
O=C(NCc1cccnc1)NCC(O)c1cccc(C(F)(F)F)c1 (stereo unspecified) | -2.64
Cc1ncc(CN2CCC(O)(c3ccccc3F)CC2)cn1 | 0.46
